# From PubChem BioAssay
# TbMetRS inhib: blocks T. brucei methionyl-tRNA synthetase activity | 0.4% of 360,000 active | inhibition, % at 11.9 µM | purified T. brucei MetRS, ATP depletion, Kinase-Glo luminescence | AID 624268;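 active means inhibition above a per-plate cutoff of the control wells' mean inhibition plus 3 SD, cut at about 5.5% in these data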
#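 technique = Kinase-Glo luminescence, ATP depletion format | system = purified MetRS (methionyl-tRNA synthetase) enzyme from Trypanosoma brucei | timing = 15 min preincubation, 2 h reaction, all 25 °C | evaluation = percent inhibition versus plate control medians | dosing = single dose, 11.9 µM final nominal, 0.9% final DMSO | also added = substrates ATP, L-methionine and bulk Escherichia coli tRNA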
# NR3A LBD binder: modulators (binders) of human NR3A ligand-binding domain. 2.5% of 340,000 active. Tm shift relative to glycine control, % at 25 µM. AID 1259313. NR3A LBD differential scanning fluorimetry, Tm shift; 0% = protein alone, 100% = glycine-bound protein;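 active means melting temperature shift of at least 10% of the positive control shift, at one fixed dose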
# EBV gp42 block: inhibitors of Epstein-Barr virus glycoprotein 42. Q1HVG2. Fluorescence polarization binding assay, mP read-out. inhibition, % (tested at 21.74 µM). 0.42% of 220,000 active. AID 1085; in the data active means inhibition above about 50%
# Target sequence (Q1HVG2 whole entry, looked up): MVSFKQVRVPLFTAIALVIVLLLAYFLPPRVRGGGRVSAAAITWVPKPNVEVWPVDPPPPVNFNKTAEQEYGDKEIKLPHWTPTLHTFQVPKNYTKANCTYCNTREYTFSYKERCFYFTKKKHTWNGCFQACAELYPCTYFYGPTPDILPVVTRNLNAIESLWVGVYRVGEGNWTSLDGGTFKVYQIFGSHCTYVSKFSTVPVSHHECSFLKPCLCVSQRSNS
# MPTP block: permeability transition pore inhibition. isolated mouse mitochondria, Ca2+ swelling absorbance, 30 min. inhibition, % at 10 µM. 1.4% of 360,000 active. AID 602449;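 active means inhibition of 50% or more, scaled per plate between neutral and stimulator controls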
# CHOP inh: inhibitors of CHOP induction in ER stress response | inhibition, % at 10 µM | AID 2732 | CHO-K1 CHOP-promoter luciferase, tunicamycin-induced, 15-18 h | 3.8% of 220,000 active;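 active means compounds that reduced the stress-induced luciferase reporter signal by more than about 70% of percent inhibition, limit read from the data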
# WT yeast gro inh: growth inhibition of WT yeast, mitochondrial fusion screen; mitochondrial fusion phenotypic screen, WT strain; inhibition, % at 10 µM; AID 1362; 2.1% of 190,000 active; in the data active means inhibition above about 58%; tested in S. cerevisiae
# Numbers stand for hits; n = inactive; x = no result given. Hits are enriched below; roughly 6.4% of the tested compounds scored in any of these assays.
SMILES,TbMetRS inhib,NR3A LBD binder,EBV gp42 block,MPTP block,CHOP inh,WT yeast gro inh
CS(=O)(=O)N(CC(=O)Nc1ccc2c(c1)OCCO2)Cc1ccccc1,n,n,n,n,n,n
CC(C)Cn1c(SCC(=O)NC(=O)Nc2ccc3c(c2)OCCO3)nc2ccccc2c1=O,n,n,n,n,70,n
CC(C)c1ccccc1NC(=S)NC(C)c1ccccc1 (configuration not stated),n,n,n,n,n,60
CCCc1cc(-c2nc(-c3ccc(Cl)cc3)cs2)ccn1,n,n,n,n,n,78.0
O=C(Nc1ccccc1C(=O)N/N=C/c1ccc(F)cc1)c1ccccc1Br,n,n,n,n,n,n
Cc1ccc(N/C(N)=N/c2nc(CSc3nnc(N)s3)cc(=O)[nH]2)cc1,n,n,n,n,n,x
CCN(CC)CCCNC(=O)c1cn(CC(C)C)c(=O)c2c1c1ccccc1n2C,n,n,x,n,x,x
CCOc1ccccc1C(=O)N1c2ccccc2Sc2ccccc21,n,n,n,n,n,n
Cc1cc2c(c(SCC(N)=O)n1)C(=O)OC2,n,n,n,n,n,n
O=C(NNc1cccc(Cl)n1)Nc1ccc(Cl)cc1,n,n,n,n,n,n
N#CC(C#N)=C1C=CC=CN1/C(=C\c1ccco1)C(=O)c1ccc(Br)cc1,n,n,n,n,109,71
CC[C@]12c3[nH]c4cc(-c5ccco5)ccc4c3CCN1C(=O)[C@@H](CC(=O)NCc1ccco1)C[C@@H]2C(=O)N1CCN(C(=O)c2ccco2)CC1,n,n,x,n,x,x
CC1=NNC(=O)/C1=C\c1cn(-c2ccccc2)nc1-c1ccccc1,n,n,n,n,108,n
CCCCSc1nnc(-c2ccc(C)cc2)c2ccccc12,n,n,n,n,n,78
CN(C)c1ccc(C(=O)NN2C(=O)c3ccccc3C2=O)cc1,n,n,n,n,n,n
CC(=O)c1cccc(NC(=S)NNC(=O)c2ccc(C)c([N+](=O)[O-])c2)c1,n,n,n,n,n,n
COc1ccc(-c2nc3ccccc3[nH]2)cc1,n,n,n,n,x,n
COc1ccc(C(=O)Nc2ccc(C(=O)Nc3cccc(C)c3)cc2)cc1,n,14,x,n,x,x
COc1cccc(C2Nc3c(F)cc(Br)cc3C3C=CCC32)c1OC (configuration not stated),n,n,n,n,n,66
Cc1cc(NC(=O)COC(=O)c2oc3c(Cl)cccc3c2C)no1,n,n,n,n,74,n
O=C(c1cc2n(n1)C(C(F)(F)F)CC(c1ccco1)N2)N1CCc2ccccc2C1 (configuration not stated),n,n,n,n,83,n
Cc1csc(SCC(=O)Nc2ccccn2)n1,n,n,n,n,n,n
O=C(COC(=O)CCc1c[nH]c2ccccc12)Nc1ccccc1,n,n,x,n,x,x
COc1ccccc1NC(=O)c1cccc(NC(=O)c2ccco2)c1,n,n,n,n,n,73.6
CC(C)Cc1cc(C(=O)N2CCN(C(c3ccccc3)c3ccccc3)CC2)no1,n,n,n,n,n,58.7
SMILES,TbMetRS inhib,NR3A LBD binder,EBV gp42 block,MPTP block,CHOP inh,WT yeast gro inh
CCCc1nc(SCC(=O)Nc2cc(Cl)ccc2OC)c2c(=O)n(C)c(=O)n(C)c2n1,x,x,n,x,79.2,n
COc1ccc(C(=O)COC(=O)CCNS(=O)(=O)c2ccc(NC(C)=O)cc2)c(OC)c1,n,n,x,n,x,x
COc1ccc(Br)cc1/C=C/C(=O)c1ccc(NC(C)=O)cc1,n,n,n,n,n,83.9
Cc1c(C#N)c2ncnc(-c3ccccc3)c2n1-c1ccccc1,n,n,60,n,n,n
Cn1c(NC(=O)/C=C/c2ccccc2)cc(=O)n(C)c1=O,n,n,n,n,n,n
O=C(NC1CCOc2ccccc21)c1ccc(=O)[nH]c1 (configuration not stated),n,n,x,n,x,x
Cc1cccc(-c2noc(CCC(=O)N3CCN(c4cc(C)ccc4C)CC3)n2)c1,n,17,x,n,x,x
Cc1ccc(NC(=O)Cc2nnc(SCC(=O)c3ccc(Br)cc3)n2C)cc1,n,n,n,n,88,n
CC(C)c1nc(SCC(=O)N2CC(=O)Nc3ccccc32)c2ccccc2n1,n,n,n,n,n,n
O=C(OCc1ccccc1)N1CCC2CC1c1cc(N3CCNCC3)ccc12 (configuration not stated),n,x,x,n,x,x
CN1CCN(c2ccc(NC(=O)c3cccs3)cc2)CC1,n,n,n,n,n,n
CCOc1ccc(C(=O)NCC(=O)OCc2c(F)cccc2Cl)cc1OCC,n,14,n,n,n,n
COc1ccc(NC(=O)NNC(=O)c2cc3ccccc3cc2O)cc1,n,n,x,n,x,x
C/C(=N\Nc1ccc(C(F)(F)F)cc1[N+](=O)[O-])C1CC1,n,14.3,n,n,n,n
COc1ccc(Oc2ccc3c(C(F)(F)F)cc(C(F)(F)F)nc3n2)cc1,n,n,n,n,n,n
CC(=O)Nc1cc(NC(C)=O)ncn1,n,x,n,n,n,x
COc1cc2c(cc1OC)CN(C(=O)Cn1ccccc1=O)CC2,n,n,x,n,x,x
C[C@H]1CN([C@@H](C)CO)S(=O)(=O)c2ccc(Br)cc2O[C@H]1CN(C)C(=O)C1CCC1,n,x,x,n,x,x
Cc1sc(-n2c(C)cc(/C=C3\SC(=S)NC3=O)c2C)c(C#N)c1C,n,n,n,n,n,77
COc1ccc(C(=O)N2CCN(Cc3cn[nH]c3-c3ccc(OC)cc3F)CC2)cc1,n,48,n,n,n,n
N#CCC(=O)N/N=C/c1cc([N+](=O)[O-])ccc1N1CCCC1,n,n,n,n,n,n
CCOC(=O)N(C)c1c(CC)nc2c(OCc3ccc(S(C)(=O)=O)cc3)cccn12,n,x,x,n,x,x
CCOc1ccc(/C=C2\SC(=S)N(Nc3ccccc3)C2=O)cc1OC,n,n,n,n,81.7,n
O=C(NCC1CCCO1)c1sc2ccccc2c1Cl (configuration not stated),n,11.0,n,n,n,n
O=C(Nc1cccc(O)c1)c1cc2nc(-c3ccccc3)cc(-c3ccccc3)n2n1,n,20,n,n,84,n
Cc1cccc2nc(-c3ccccc3)nc(N[C@@H](CO)c3ccccc3)c12,n,n,n,n,n,65.6
